Assay results taken from article PMC7949150 (The Journal of Biological Chemistry, 2021).

Columns and labels:
[1] = tested on: H3K27me3 levels in KARPAS-422 tumors; assay: Tumor pharmacodynamic assay; type: in vivo, mice; conditions: Day 12
Plasma protein binding = type: in vitro ADME
PRC2 = PRC2 (Homo sapiens, UniProt Q15910); assay: Differential scanning fluorimetry binding assay; conditions: 750 nM PRC2, 20 μM compound, 200 μM activating peptide; mean ± SEM, N = 3
Summary of the method: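 In-house pentameric PRC2 was mixed with test compound, H3K27me3 activator peptide and 4× thermal-shift dye in 50 mM Hepes pH 7.4, 100 mM NaCl, 1 mM TCEP, 0.2% DMSO. The mix was equilibrated 90 min at RT, then melted from 25 °C to 95 °C at 0.05 °C/s in a real-time PCR instrument. Tm was taken from the first-derivative peak and from a Boltzmann fit. ΔTm is compound minus DMSO control.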

Sequence of PRC2 (Q15910 whole entry): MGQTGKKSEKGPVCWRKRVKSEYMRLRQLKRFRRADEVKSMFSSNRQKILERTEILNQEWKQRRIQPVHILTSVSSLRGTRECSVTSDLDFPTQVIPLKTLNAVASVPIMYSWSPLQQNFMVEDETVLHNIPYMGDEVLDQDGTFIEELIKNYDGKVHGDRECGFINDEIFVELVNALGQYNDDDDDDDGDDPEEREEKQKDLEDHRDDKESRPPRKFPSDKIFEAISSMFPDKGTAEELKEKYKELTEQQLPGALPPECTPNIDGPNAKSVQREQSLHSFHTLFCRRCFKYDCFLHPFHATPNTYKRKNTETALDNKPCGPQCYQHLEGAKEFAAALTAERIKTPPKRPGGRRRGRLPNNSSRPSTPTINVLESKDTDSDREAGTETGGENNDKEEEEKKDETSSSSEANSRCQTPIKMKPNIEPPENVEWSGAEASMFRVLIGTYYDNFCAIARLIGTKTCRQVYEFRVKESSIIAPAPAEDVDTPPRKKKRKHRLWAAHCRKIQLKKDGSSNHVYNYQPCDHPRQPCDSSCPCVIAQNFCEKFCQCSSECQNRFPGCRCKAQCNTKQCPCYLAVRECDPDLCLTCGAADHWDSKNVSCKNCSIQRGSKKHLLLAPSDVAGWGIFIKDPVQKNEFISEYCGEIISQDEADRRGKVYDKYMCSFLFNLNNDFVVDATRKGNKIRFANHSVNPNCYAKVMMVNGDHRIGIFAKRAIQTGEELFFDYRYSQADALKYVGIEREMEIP
Sequence of PRC2 (O75530 whole entry partner): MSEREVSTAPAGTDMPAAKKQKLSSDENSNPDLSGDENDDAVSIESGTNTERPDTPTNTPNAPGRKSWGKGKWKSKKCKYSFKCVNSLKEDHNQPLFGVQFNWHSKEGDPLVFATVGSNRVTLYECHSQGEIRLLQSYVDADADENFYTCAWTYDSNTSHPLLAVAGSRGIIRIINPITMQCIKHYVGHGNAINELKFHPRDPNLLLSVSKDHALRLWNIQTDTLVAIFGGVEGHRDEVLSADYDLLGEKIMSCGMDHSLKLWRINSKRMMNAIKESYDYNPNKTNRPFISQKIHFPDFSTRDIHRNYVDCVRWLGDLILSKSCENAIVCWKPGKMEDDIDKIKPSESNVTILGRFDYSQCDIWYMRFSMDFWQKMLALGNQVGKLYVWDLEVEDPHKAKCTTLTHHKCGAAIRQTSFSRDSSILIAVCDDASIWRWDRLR
Sequence of PRC2 (Q15022 whole entry partner): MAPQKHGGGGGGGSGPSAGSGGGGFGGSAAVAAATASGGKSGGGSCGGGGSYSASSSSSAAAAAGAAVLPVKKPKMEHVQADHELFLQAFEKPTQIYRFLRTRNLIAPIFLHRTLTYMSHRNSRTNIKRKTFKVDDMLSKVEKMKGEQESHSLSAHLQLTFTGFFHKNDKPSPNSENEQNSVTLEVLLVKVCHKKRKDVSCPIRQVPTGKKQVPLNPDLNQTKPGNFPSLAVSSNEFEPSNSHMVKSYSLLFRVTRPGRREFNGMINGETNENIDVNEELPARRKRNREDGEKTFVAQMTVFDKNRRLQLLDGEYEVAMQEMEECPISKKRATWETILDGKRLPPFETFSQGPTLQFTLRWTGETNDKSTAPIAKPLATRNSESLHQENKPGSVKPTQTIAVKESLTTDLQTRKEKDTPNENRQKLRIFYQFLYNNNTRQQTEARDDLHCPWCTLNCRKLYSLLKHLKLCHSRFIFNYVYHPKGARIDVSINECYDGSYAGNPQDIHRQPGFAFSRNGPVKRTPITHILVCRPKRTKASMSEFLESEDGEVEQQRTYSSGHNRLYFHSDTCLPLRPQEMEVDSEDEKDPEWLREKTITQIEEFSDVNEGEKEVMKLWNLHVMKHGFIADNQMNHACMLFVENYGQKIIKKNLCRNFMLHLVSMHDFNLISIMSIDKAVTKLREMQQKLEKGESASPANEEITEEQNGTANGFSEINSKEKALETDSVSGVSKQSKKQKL
Sequence of PRC2 (Q16576 whole entry partner): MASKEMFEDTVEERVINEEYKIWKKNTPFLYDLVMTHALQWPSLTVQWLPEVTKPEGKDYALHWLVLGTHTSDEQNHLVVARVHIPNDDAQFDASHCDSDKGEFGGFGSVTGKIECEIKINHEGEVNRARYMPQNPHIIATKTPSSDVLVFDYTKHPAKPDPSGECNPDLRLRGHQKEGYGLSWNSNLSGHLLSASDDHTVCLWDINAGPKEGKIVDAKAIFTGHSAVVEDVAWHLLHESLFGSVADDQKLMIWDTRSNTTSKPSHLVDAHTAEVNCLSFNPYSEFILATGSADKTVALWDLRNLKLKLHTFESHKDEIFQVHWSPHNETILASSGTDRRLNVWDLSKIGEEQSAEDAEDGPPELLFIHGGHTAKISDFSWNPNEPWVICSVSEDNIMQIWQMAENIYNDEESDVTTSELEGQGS
Sequence of PRC2 (Q09028 whole entry partner): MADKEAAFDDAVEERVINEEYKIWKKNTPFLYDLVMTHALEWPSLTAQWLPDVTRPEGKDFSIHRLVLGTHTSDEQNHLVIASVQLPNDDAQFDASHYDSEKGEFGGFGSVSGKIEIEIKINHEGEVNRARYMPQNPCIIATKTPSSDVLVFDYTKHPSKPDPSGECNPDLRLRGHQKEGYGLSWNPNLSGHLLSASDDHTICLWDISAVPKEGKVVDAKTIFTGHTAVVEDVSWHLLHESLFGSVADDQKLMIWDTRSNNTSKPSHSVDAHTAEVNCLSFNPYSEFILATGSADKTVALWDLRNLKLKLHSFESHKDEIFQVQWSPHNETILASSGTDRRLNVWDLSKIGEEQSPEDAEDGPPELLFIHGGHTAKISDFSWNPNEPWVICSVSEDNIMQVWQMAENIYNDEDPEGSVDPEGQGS

SMILES | reduction in H3K27me3 levels in tumors ([1]; 25 mg/kg QD PO) | H3K27me3 levels in tumors ([1]; 160 mg/kg BID PO) | fraction unbound (Plasma protein binding) | total plasma levels (25 mg/kg QD PO, 1 h postdose on Day 12) [ng/mL] | total concentration in tumors (female, CB-17 SCID, mouse, in vivo) [ng/g] | ΔTmD (first derivative melting peak) (PRC2) [°C]
CCN(c1cc(-c2ccc(CN3CCOCC3)cc2)cc(C(=O)NCc2c(C)cc(C)[nH]c2=O)c1C)C1CCOCC1 [Tazemetostat] | no statistically significant reduction | significant loss of H3K27me3 levels | 0.009 | 6100 | 730 | 
COc1cc(C)[nH]c(=O)c1CNC(=O)c1c(C)n([C@H](C)C2CCN(CC(F)(F)F)CC2)c2ccccc12 [CPI-1205, (R)-N-((4-Methoxy-6-methyl-2-oxo-1,2-dihydropyridin-3-yl)methyl)-2-methyl-1-(1-(1-(2,2,2-trifluoroethyl)piperidin-4-yl)ethyl)-1H-indole-3-carboxamide] |  |  |  |  |  | 11.54 ± 0.05
